Legend:
Bone [1] = assay: Biodistribution in bone of rat 9L cells implanted Fischer rat at 15 to 30 uCi, iv after 30 mins by gamma-counter; type: ADME, organism-based, Bone element; conditions: in vivo, 0.5 h
Procedure, shortened: (§1)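 Male Fischer 344 rats (125-175 g) implanted intracranially by stereotactic injection of 5 × 10^4 9L gliosarcoma cells. Used 10-12 days after implantation. Tracer given into the tail vein at 15-30 µCi in 0.1-0.3 mL sterile saline. Groups of 4 were sacrificed at 15, 30, 60 and 120 min. Tissues were weighed and gamma-counted against dose standards, and counts decay-corrected to %ID/g (mean ± SD). One-way ANOVA.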

Bone [2] = assay: Biodistribution in bone of rat 9L cells implanted Fischer rat at 15 to 30 uCi, iv after 60 mins by gamma-counter; type: ADME, organism-based, Bone element; conditions: in vivo, 1 h; procedure, shortened: as §1
Bone [3] = assay: Biodistribution in bone of rat 9L cells implanted Fischer rat at 15 to 30 uCi, iv after 120 mins by gamma-counter; type: ADME, organism-based, Bone element; conditions: in vivo, 2 h; procedure, shortened: as §1
[4] = Biodistribution in testis of rat 9L cells implanted Fischer rat at 15 to 30 uCi, iv after 15 mins by gamma-counter; type: ADME, organism-based; conditions: in vivo, 0.25 h; procedure, shortened: as §1
[5] = Biodistribution in testis of rat 9L cells implanted Fischer rat at 15 to 30 uCi, iv after 30 mins by gamma-counter; type: ADME, organism-based; conditions: in vivo, 0.5 h; procedure, shortened: as §1
[6] = Biodistribution in testis of rat 9L cells implanted Fischer rat at 15 to 30 uCi, iv after 60 mins by gamma-counter; type: ADME, organism-based; conditions: in vivo, 1 h; procedure, shortened: as §1
[7] = Biodistribution in testis of rat 9L cells implanted Fischer rat at 15 to 30 uCi, iv after 120 mins by gamma-counter; type: ADME, organism-based; conditions: in vivo, 2 h; procedure, shortened: as §1
[8] = Ratio of drug level from tumor to brain of rat 9L cells implanted Fischer rat at 15 to 30 uCi, iv after 15 mins by gamma-counter; type: ADME, organism-based; conditions: in vivo, 0.25 h
Procedure, shortened: (§2)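 Male Fischer 344 rats (125-175 g) received intracranial implants of 9L cells (5 × 10^4 cells) and were used 10-12 days later. Tracer was given by tail vein at 15-30 µCi in 0.1-0.3 mL sterile saline. Groups of 4 were killed at each time point. Tissues were weighed and gamma counted against dose standards with decay correction, giving %ID/g (mean). The ratio is tumor %ID/g over normal brain %ID/g.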

[9] = Ratio of drug level from tumor to brain of rat 9L cells implanted Fischer rat at 15 to 30 uCi, iv after 30 mins by gamma-counter; type: ADME, organism-based; conditions: in vivo, 0.5 h; procedure, shortened: as §2
[10] = Ratio of drug level from tumor to brain of rat 9L cells implanted Fischer rat at 15 to 30 uCi, iv after 60 mins by gamma-counter; type: ADME, organism-based; conditions: in vivo, 1 h; procedure, shortened: as §2
[11] = Ratio of drug level from tumor to brain of rat 9L cells implanted Fischer rat at 15 to 30 uCi, iv after 120 mins by gamma-counter; type: ADME, organism-based; conditions: in vivo, 2 h; procedure, shortened: as §2
9L = assay: Drug uptake in rat 9L cells assessed as intracellular accumulation after 30 mins measured per 5 x 10^5 cells by gamma-counter; type: ADME, cell-based; conditions: 0.5 h
Procedure, shortened: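 9L cells were grown in DMEM with 10% FCS and penicillin/streptomycin, then trypsinized and washed twice in HBSS. About 5 × 10^5 cells received 5 µCi tracer in amino acid-free HBSS for 30 min at 37 °C, without or with 10 mM BCH (L-type inhibitor). Cells were centrifuged and rinsed twice with ice-cold HBSS, then gamma-counted with decay correction. Uptake expressed as % of standard per 5 × 10^5 cells. Triplicates, 1-way ANOVA.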

Blood [12] = assay: Biodistribution in blood of rat 9L cells implanted Fischer rat at 15 to 30 uCi, iv after 15 mins by gamma-counter; type: ADME, organism-based; conditions: in vivo, 0.25 h; procedure, shortened: as §1
Blood [13] = assay: Biodistribution in blood of rat 9L cells implanted Fischer rat at 15 to 30 uCi, iv after 30 mins by gamma-counter; type: ADME, organism-based; conditions: in vivo, 0.5 h; procedure, shortened: as §1
Blood [14] = assay: Biodistribution in blood of rat 9L cells implanted Fischer rat at 15 to 30 uCi, iv after 60 mins by gamma-counter; type: ADME, organism-based; conditions: in vivo, 1 h; procedure, shortened: as §1
Blood [15] = assay: Biodistribution in blood of rat 9L cells implanted Fischer rat at 15 to 30 uCi, iv after 120 mins by gamma-counter; type: ADME, organism-based; conditions: in vivo, 2 h; procedure, shortened: as §1
Heart [16] = assay: Biodistribution in heart of rat 9L cells implanted Fischer rat at 15 to 30 uCi, iv after 15 mins by gamma-counter; type: ADME, organism-based; conditions: in vivo, 0.25 h; procedure, shortened: as §1
Heart [17] = assay: Biodistribution in heart of rat 9L cells implanted Fischer rat at 15 to 30 uCi, iv after 30 mins by gamma-counter; type: ADME, organism-based; conditions: in vivo, 0.5 h; procedure, shortened: as §1
Heart [18] = assay: Biodistribution in heart of rat 9L cells implanted Fischer rat at 15 to 30 uCi, iv after 60 mins by gamma-counter; type: ADME, organism-based; conditions: in vivo, 1 h; procedure, shortened: as §1
Heart [19] = assay: Biodistribution in heart of rat 9L cells implanted Fischer rat at 15 to 30 uCi, iv after 120 mins by gamma-counter; type: ADME, organism-based; conditions: in vivo, 2 h; procedure, shortened: as §1
Lung [20] = assay: Biodistribution in lung of rat 9L cells implanted Fischer rat at 15 to 30 uCi, iv after 15 mins by gamma-counter; type: ADME, organism-based; conditions: in vivo, 0.25 h; procedure, shortened: as §1
Lung [21] = assay: Biodistribution in lung of rat 9L cells implanted Fischer rat at 15 to 30 uCi, iv after 30 mins by gamma-counter; type: ADME, organism-based; conditions: in vivo, 0.5 h; procedure, shortened: as §1
Lung [22] = assay: Biodistribution in lung of rat 9L cells implanted Fischer rat at 15 to 30 uCi, iv after 60 mins by gamma-counter; type: ADME, organism-based; conditions: in vivo, 1 h; procedure, shortened: as §1
Lung [23] = assay: Biodistribution in lung of rat 9L cells implanted Fischer rat at 15 to 30 uCi, iv after 120 mins by gamma-counter; type: ADME, organism-based; conditions: in vivo, 2 h; procedure, shortened: as §1
Liver [24] = assay: Biodistribution in liver of rat 9L cells implanted Fischer rat at 15 to 30 uCi, iv after 15 mins by gamma-counter; type: ADME, organism-based; conditions: in vivo, 0.25 h; procedure, shortened: as §1
Liver [25] = assay: Biodistribution in liver of rat 9L cells implanted Fischer rat at 15 to 30 uCi, iv after 30 mins by gamma-counter; type: ADME, organism-based; conditions: in vivo, 0.5 h; procedure, shortened: as §1

Drug uptake (Bone [1]): 0.26 % ID/g | Drug uptake (Bone [2]): 0.28 % ID/g | Drug uptake (Bone [3]): 0.2 % ID/g | Drug uptake [4]: 0.17 % ID/g | Drug uptake [5]: 0.27 % ID/g | Drug uptake [6]: 0.27 % ID/g | Drug uptake [7]: 0.21 % ID/g | Ratio [8]: 7.2 | Ratio [9]: 11.5 | Ratio [10]: 7.6 | Ratio [11]: 7.7 | Drug uptake (9L): 15.8 %ID | Drug uptake (Blood [12]): 0.36 % ID/g | Drug uptake (Blood [13]): 0.37 % ID/g | Drug uptake (Blood [14]): 0.32 % ID/g | Drug uptake (Blood [15]): 0.26 % ID/g | Drug uptake (Heart [16]): 0.43 % ID/g | Drug uptake (Heart [17]): 0.47 % ID/g | Drug uptake (Heart [18]): 0.38 % ID/g | Drug uptake (Heart [19]): 0.3 % ID/g | Drug uptake (Lung [20]): 0.4 % ID/g | Drug uptake (Lung [21]): 0.57 % ID/g | Drug uptake (Lung [22]): 0.42 % ID/g | Drug uptake (Lung [23]): 0.48 % ID/g | Drug uptake (Liver [24]): 0.73 % ID/g | Drug uptake (Liver [25]): 0.6 % ID/g
Structure (SMILES): N[C@]1(C(=O)O)C[C@H]([18F])C1

Source: ChEMBL document CHEMBL1152757, “Stereoselective synthesis and biological evaluation of syn-1-amino-3-[18F]fluorocyclobutyl-1-carboxylic acid as a potential positron emission tomography brain tumor imaging agent” (Bioorg Med Chem, 2009)
